For data set [1], the target named is T1, ATP-dependent translocase ABCB1 (Homo sapiens, UniProt P08183). The data set can be described thus: TP_TRANSPORTER: increase in Colchicine intracellular accumulation (Colchicine: 0.0175 uM, BM-223: 100 uM) in CEM/VBL600 cells. Format: functional, cell-based. The conditions noted are these: cem/vbl600, 100 µM. A digest of the protocol: (§1)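 1.5×10⁶ viable cells were preincubated 10 min at 37 °C with inhibitor or 0.1% DMSO. [³H]colchicine (final 1.25 µCi/ml; 17.5 nM) was added for 60 min at 37 °C. Cells were pelleted at 4 °C, washed ice-cold and counted by scintillation. Uptake is given as % of the no-inhibitor control; n≥3.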
T1 sequence (P08183 whole entry): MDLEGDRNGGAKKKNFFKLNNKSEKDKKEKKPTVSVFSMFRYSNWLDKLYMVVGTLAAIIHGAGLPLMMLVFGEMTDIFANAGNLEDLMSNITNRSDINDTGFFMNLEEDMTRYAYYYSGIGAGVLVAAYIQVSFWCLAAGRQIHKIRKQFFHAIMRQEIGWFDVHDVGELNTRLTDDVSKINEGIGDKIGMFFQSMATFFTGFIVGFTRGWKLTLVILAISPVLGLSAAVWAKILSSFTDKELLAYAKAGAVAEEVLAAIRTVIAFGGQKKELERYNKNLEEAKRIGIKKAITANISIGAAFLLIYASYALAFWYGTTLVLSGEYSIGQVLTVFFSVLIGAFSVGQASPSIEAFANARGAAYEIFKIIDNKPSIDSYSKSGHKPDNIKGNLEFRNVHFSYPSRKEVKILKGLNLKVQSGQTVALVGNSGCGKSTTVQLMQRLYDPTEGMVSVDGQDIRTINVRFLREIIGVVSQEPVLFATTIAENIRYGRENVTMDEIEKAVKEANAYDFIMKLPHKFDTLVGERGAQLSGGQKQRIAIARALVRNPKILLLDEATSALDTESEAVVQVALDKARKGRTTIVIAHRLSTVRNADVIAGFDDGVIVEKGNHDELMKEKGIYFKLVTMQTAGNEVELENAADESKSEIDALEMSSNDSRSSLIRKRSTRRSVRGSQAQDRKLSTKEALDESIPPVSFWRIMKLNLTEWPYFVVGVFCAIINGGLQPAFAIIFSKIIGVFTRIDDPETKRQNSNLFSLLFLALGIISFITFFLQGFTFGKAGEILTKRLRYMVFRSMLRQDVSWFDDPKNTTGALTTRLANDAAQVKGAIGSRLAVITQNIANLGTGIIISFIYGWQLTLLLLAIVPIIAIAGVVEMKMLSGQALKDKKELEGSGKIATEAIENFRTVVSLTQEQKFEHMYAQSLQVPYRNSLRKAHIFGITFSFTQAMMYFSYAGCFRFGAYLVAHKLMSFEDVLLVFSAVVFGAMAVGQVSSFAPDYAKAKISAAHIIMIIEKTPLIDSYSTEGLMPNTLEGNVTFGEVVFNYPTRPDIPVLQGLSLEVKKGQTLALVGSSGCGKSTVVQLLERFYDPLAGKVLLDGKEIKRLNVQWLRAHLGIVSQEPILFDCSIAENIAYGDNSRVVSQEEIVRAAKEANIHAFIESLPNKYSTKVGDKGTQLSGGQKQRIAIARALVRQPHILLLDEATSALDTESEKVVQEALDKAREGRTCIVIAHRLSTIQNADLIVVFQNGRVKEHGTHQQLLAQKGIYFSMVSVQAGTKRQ

In data set [2] the target is Multidrug resistance protein 1a (Rattus norvegicus) (UniProt Q6PSM0). The data set can be described thus: TP_TRANSPORTER: increase in Glibenclamide intracellular accumulation (Glibenclamide: 0.0525 uM, BM-223: 100 uM) in CC531mdr+ cells. In kind it is functional, cell-based. A digest of the protocol: (§2)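 Confluent CC531mdr+ monolayers, held colchicine-free ≥12 h, were preincubated 10 min at 37 °C in buffer A with inhibitor or 0.1% DMSO. They were then exposed 60 min to [³H]glibenclamide (2.5 µCi/ml; 52.5 nM glibenclamide) with inhibitor. After an ice-cold buffer wash, acid extraction (0.1 N HNO₃) and scintillation counting, uptake was expressed as % of the inhibitor-free control; n≥3.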
Chain of Multidrug resistance protein 1a (Rattus norvegicus) (Q6PSM0 as listed by the source): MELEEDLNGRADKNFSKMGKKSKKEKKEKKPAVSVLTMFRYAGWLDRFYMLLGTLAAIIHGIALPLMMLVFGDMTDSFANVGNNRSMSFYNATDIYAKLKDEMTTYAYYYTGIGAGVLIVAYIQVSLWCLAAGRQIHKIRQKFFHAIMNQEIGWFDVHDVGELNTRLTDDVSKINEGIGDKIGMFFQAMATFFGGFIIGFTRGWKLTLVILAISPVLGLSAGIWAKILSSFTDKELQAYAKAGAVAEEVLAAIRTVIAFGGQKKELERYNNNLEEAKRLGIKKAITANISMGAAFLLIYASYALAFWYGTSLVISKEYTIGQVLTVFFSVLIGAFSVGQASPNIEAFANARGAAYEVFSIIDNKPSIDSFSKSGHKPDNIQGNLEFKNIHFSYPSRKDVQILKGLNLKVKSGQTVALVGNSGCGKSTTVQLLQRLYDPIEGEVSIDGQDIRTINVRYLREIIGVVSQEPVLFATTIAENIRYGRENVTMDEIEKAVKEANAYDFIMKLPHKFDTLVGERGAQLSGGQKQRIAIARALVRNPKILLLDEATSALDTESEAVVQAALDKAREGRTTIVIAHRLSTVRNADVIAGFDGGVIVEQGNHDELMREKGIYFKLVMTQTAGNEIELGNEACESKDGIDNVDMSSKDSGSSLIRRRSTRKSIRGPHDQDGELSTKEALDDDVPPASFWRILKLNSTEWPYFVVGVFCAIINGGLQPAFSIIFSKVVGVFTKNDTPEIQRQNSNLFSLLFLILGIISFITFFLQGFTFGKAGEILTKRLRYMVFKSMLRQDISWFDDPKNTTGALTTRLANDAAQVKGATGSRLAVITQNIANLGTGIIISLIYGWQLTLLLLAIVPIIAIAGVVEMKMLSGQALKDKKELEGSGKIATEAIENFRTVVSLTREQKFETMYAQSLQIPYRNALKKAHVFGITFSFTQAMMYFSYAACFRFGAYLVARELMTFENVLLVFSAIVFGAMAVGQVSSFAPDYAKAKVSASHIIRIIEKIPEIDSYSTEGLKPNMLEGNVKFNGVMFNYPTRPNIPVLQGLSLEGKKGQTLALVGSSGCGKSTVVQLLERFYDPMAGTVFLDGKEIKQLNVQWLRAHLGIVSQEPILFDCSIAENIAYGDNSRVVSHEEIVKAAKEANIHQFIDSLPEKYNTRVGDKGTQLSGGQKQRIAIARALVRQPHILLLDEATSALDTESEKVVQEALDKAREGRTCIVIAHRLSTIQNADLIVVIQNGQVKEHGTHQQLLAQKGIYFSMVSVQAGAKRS

The target is the same in data set [3]. The data set can be described thus: TP_TRANSPORTER: increase in Colchicine intracellular accumulation (Colchicine: 0.035 uM, BM-223: 100 uM) in CC531mdr+ cells. Format: functional, cell-based. A digest of the protocol:
(§3)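 CC531mdr+ monolayers were grown to confluence and kept colchicine-free for ≥12 h. They were preincubated 10 min at 37 °C in buffer A (pH 7.4) with inhibitor or 0.1% DMSO, then incubated 60 min in buffer A with [³H]colchicine (2.5 µCi/ml; 35 nM colchicine) plus the same additions. After an ice-cold wash, radioactivity was extracted with 0.1 N HNO₃ and counted. Accumulation is given as % of the no-inhibitor control; n≥3.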

Data set [4] has as its target T1, ATP-dependent translocase ABCB1. Description: TP_TRANSPORTER: inhibition of Azidopine photoaffinity labelling (Azidopine: 0.16 uM, BM-223: 100 uM) in membranes from CEM/VBL600 cells. The conditions noted are these: cem/vbl600, 100 µM.
For data set [5] the target is unchanged. The data set can be described thus: TP_TRANSPORTER: increase in Colchicine intracellular accumulation (Colchicine: 0.0175 uM, BM-208: 100 uM) in CEM/VBL600 cells. In kind it is functional, cell-based. The settings on record: cem/vbl600, 100 µM. The gist of the method: as §1
Data set [6] deals with Multidrug resistance protein 1a (Rattus norvegicus) (UniProt Q6PSM0). The data set can be described thus: TP_TRANSPORTER: increase in Glibenclamide intracellular accumulation (Glibenclamide: 0.0525 uM, BM-208: 100 uM) in CC531mdr+ cells. In kind it is functional, cell-based. The gist of the method:
as §2

For data set [7] the target is unchanged. The data set can be described thus: TP_TRANSPORTER: increase in Colchicine intracellular accumulation (Colchicine: 0.035 uM, BM-208: 100 uM) in CC531mdr+ cells. Format: functional, cell-based. The gist of the method: as §3
Data set [8] deals with T1, ATP-dependent translocase ABCB1. Description: TP_TRANSPORTER: inhibition of Azidopine photoaffinity labelling (Azidopine: 0.16 uM, BM-208: 100 uM) in membranes from CEM/VBL600 cells. The settings on record: cem/vbl600, 100 µM.
Data set [9] shares this target. The data set can be described thus: TP_TRANSPORTER: increase in Colchicine intracellular accumulation (Colchicine: 0.0175 uM, Glibenclamide: 100 uM) in CEM/VBL600 cells. In kind it is functional, cell-based. The settings on record: cem/vbl600, 100 µM. The gist of the method: as §1
The target of data set [10] is Multidrug resistance protein 1a (Rattus norvegicus) (UniProt Q6PSM0). The data set can be described thus: TP_TRANSPORTER: increase in Colchicine intracellular accumulation (Colchicine: 0.035 uM, Glibenclamide: 100 uM) in CC531mdr+ cells. In kind it is functional, cell-based. The gist of the method: as §3
Data set [11] has the same target. The data set can be described thus: TP_TRANSPORTER: increase in Glibenclamide intracellular accumulation (Glibenclamide: 0.0525 uM, Vinblastine: 100 uM) in CC531mdr+ cells. In kind it is functional, cell-based. A digest of the protocol:
as §2

Data set [12] addresses T1, ATP-dependent translocase ABCB1. Description: TP_TRANSPORTER: increase in Colchicine intracellular accumulation (Colchicine: 0.0175 uM, Vinblastine: 100 uM) in CEM/VBL600 cells. In kind it is functional, cell-based. The settings on record: cem/vbl600, 100 µM. The gist of the method:
as §1

Data set [13] has as its target Multidrug resistance protein 1a (Rattus norvegicus) (UniProt Q6PSM0). Description: TP_TRANSPORTER: increase in Colchicine intracellular accumulation (Colchicine: 0.035 uM, Vinblastine: 100 uM) in CC531mdr+ cells. Format: functional, cell-based. A digest of the protocol: as §3

Activity data for five molecules are collected here from ChEMBL document CHEMBL2074208, “P-glycoprotein inhibition by glibenclamide and related compounds” (Pflugers Arch, 1999).

SMILES strings stand for the structures.

Consider `COc1ccc(Cl)cc1C(=O)NCCc1ccc(S(=O)(=O)N/C(=N/C#N)NC2CCC(C)CC2)cc1` (centres undefined), for which the Activity result in data set [1], in data set [2], in data set [3] and in data set [4] was “inhibitor [+]” each time.

Consider `COc1ccc(Cl)cc1C(=O)NCCc1ccc(S(=O)(=O)N/C(=N/C#N)NC2CCCCC2)cc1`, for which the Activity entry in data set [5], in data set [6], in data set [7] and in data set [8] was “inhibitor [+]” each time.

With `COc1ccc(Cl)cc1C(=O)NCCc1ccc(S(=O)(=O)NC(=O)NC2CCCCC2)cc1` [GLYBURIDE], the Activity entry in data set [9] and in [10] was “inhibitor [+]” throughout.

For `COc1ccc(CCN(C)CCCC(C#N)(c2ccc(OC)c(OC)c2)C(C)C)cc1OC` (centres undefined), the Activity result in data set [11] was “inhibitor [+]”.

In the case of `CC[C@]1(O)C[C@@H]2CN(CCc3c([nH]c4ccccc34)[C@@](C(=O)OC)(c3cc4c(cc3OC)N(C)[C@H]3[C@@](O)(C(=O)OC)[C@H](OC(C)=O)[C@]5(CC)C=CCN6CC[C@]43[C@@H]65)C2)C1` [VINBLASTINE], the Activity result in data set [12], in data set [11] and in [13] was “inhibitor [+]” throughout.
